Calls of active or inactive are those of the source. The rule behind the calls is not given here.
Columns and labels:
[1] = tested on: Photobacterium leiognathi; experiment: Antibacterial activity against Photobacterium leiognathi Sh1 assessed as inhibition of bacterial luminescence at 0.025 mg/mL after 10 mins by bioluminometry-based acute action test; type: functional; parameters: scale not given: the % may be the effect or the level left
Method in brief: (§1)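 Marine P. leiognathi Sh1 (Azov Sea shrimp isolate) diluted in chloride solution to 10^5 cells/mL; compounds suspended in DMSO mixed with 1 mL bacterial suspension. Acute test: 10 min at 25 °C, then bioluminescence measured by bioluminometer as % of compound-free control. Tetracycline reference.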

Staphylococcus aureus [2] = experiment: Antibacterial activity against Staphylococcus aureus at 1 to 5 mg/mL after 24 hrs by stiff-plate agar-diffusion method; type: functional, organism-based
Method in brief: (§2)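 Agar diffusion (stiff plate) with test substances at 5 mg/mL in grooves, allowed to diffuse into nutrient agar; inoculum 10^9 c.f.u./mL; bacteria incubated 24 h at 35 °C. Read-out: inhibition zone diameter (not sensitive 11–15 mm, sensitive 16–25 mm, highly sensitive >25 mm). Vancomycin and oxacillin as standards; three repeats.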

[3] = tested on: Photobacterium leiognathi; experiment: Antibacterial activity against Photobacterium leiognathi Sh1 assessed as inhibition of bacterial luminescence at 0.025 mg/mL after 10 mins by bioluminometry-based chronic action test; type: functional; parameters: scale not given: the % may be the effect or the level left
Method in brief: (§3)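 Chronic (growth plus luminescence) test with P. leiognathi Sh1 at 10^5 cells/mL in chloride solution, compounds added in DMSO. After 10 min at 25 °C, growth medium added at 1:50 and the mix incubated 16–18 h at 30 °C. Luminescence then measured by bioluminometer as % of untreated control. Tetracycline reference.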

Escherichia coli [4] = experiment: Antibacterial activity against Escherichia coli at 1 to 5 mg/mL after 24 hrs by stiff-plate agar-diffusion method; type: functional, organism-based; method in brief: as §2
Aspergillus niger [5] = experiment: Antifungal activity against Aspergillus niger at 1 to 5 mg/mL after 48 to 72 hrs by stiff-plate agar-diffusion method; type: functional, organism-based
Method in brief: (§4)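 Fungal plates run by stiff-plate agar diffusion, substances applied to grooves at 5 mg/mL; 10^9 c.f.u./mL cells; incubation 48–72 h at 28–30 °C. Inhibition zone diameter scored (11–15 mm not sensitive, 16–25 mm sensitive, >25 mm highly sensitive). Nystatin standard; experiments done three times.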

[6] = tested on: Photobacterium leiognathi; experiment: Antibacterial activity against Photobacterium leiognathi Sh1 assessed as inhibition of bacterial luminescence at 0.25 mg/mL after 10 mins by bioluminometry-based chronic action test; type: functional; parameters: scale not given: the % may be the effect or the level left; method in brief: as §3
Mycobacterium [7] = experiment: Antibacterial activity against Mycobacterium luteum at 1 to 5 mg/mL after 24 hrs by stiff-plate agar-diffusion method; type: functional, organism-based; method in brief: as §2
[8] = tested on: Photobacterium leiognathi; experiment: Antibacterial activity against Photobacterium leiognathi Sh1 assessed as inhibition of bacterial luminescence at 0.25 mg/mL after 10 mins by bioluminometry-based acute action test; type: functional; parameters: scale not given: the % may be the effect or the level left; method in brief: as §1
Yamadazyma tenuis [9] = experiment: Antifungal activity against Candida tenuis at 1 to 5 mg/mL after 48 to 72 hrs by stiff-plate agar-diffusion method; type: functional, organism-based; method in brief: as §4
[10] = tested on: Photobacterium leiognathi; experiment: Antibacterial activity against Photobacterium leiognathi Sh1 assessed as inhibition of bacterial luminescence at 0.1 mg/mL after 10 mins by bioluminometry-based acute action test; type: functional; parameters: scale not given: the % may be the effect or the level left; method in brief: as §1
[11] = tested on: Photobacterium leiognathi; experiment: Antibacterial activity against Photobacterium leiognathi Sh1 assessed as inhibition of bacterial luminescence at 0.1 mg/mL after 10 mins by bioluminometry-based chronic action test; type: functional; parameters: scale not given: the % may be the effect or the level left; method in brief: as §3
[12] = tested on: Photobacterium leiognathi; experiment: Antibacterial activity against Photobacterium leiognathi Sh1 at 0.1 to 0.25 ug/mL; type: functional, organism-based
CCRF-CEM = experiment: Cytotoxicity against human CCRF-CEM cells assessed as cell growth at 10^-5 M after 48 hrs by SRB assay; type: functional; conditions: read-out: Activity
Method in brief: (§5)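 NCI 60-cell-line one-dose primary screen: cells inoculated and preincubated 24–48 h, then test agent added at a single 10^-5 M concentration for a further 48 h. Endpoint is sulforhodamine B protein staining read spectrophotometrically. Reported as percent growth relative to untreated control cells.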

CAKI-1 = experiment: Cytotoxicity against human Caki1 cells assessed as cell growth at 10^-5 M after 48 hrs by SRB assay; type: functional; conditions: CAKI-1, 48 h, read-out: Activity; method in brief: as §5
PC-3 = experiment: Cytotoxicity against human PC3 cells assessed as cell growth at 10^-5 M after 48 hrs by SRB assay; type: functional; conditions: PC-3, 48 h, read-out: Activity
Method in brief: (§6)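 NCI human tumor cell line panel from nine cancer types. Each line was inoculated and preincubated 24–48 h, then exposed to a single concentration (10^-5 M) for 48 h. Growth was read by sulforhodamine B protein staining, measured spectrophotometrically. Value reported as percent growth of treated cells relative to untreated controls.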

UO-31 = experiment: Cytotoxicity against human UO31 cells assessed as cell growth at 10^-5 M after 48 hrs by SRB assay; type: functional; conditions: UO-31, 48 h, read-out: Activity; method in brief: as §6
SNB-75 = experiment: Cytotoxicity against human SNB75 cells assessed as cell growth at 10^-5 M after 48 hrs by SRB assay; type: functional; conditions: SNB-75, 48 h, read-out: Activity; method in brief: as §6
Staphylococcus aureus [13] = experiment: Antibacterial activity against Staphylococcus aureus assessed as zone of inhibition at 0.01 mg/mL after 24 hrs by stiff-plate agar-diffusion method; type: functional
Method in brief: (§7)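 Stiff-plate agar diffusion. Inoculum 10^9 c.f.u./mL. Compounds were streaked across grooves in the agar nutrient plate and left to diffuse. Plates were incubated 24 h at 35 °C. Read-out was inhibition zone diameter: 11–15 mm not sensitive, 16–25 mm sensitive, >25 mm highly sensitive. Vancomycin and oxacillin were the standards. Three repeats.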

Yamadazyma tenuis [14] = experiment: Antifungal activity against Candida tenuis assessed as zone of inhibition at 0.01 mg/mL after 48 to 72 hrs by stiff-plate agar-diffusion method; type: functional
Method in brief: (§8)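 Fungi were tested by stiff-plate agar diffusion from a 10^9 c.f.u./mL inoculum. Compounds were placed in agar grooves and allowed to diffuse. Incubation was 48–72 h at 28–30 °C. Inhibition zone diameter was scored as not sensitive (11–15 mm), sensitive (16–25 mm) or highly sensitive (>25 mm). Nystatin was the standard. Experiments were done in triplicate.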

Escherichia coli [15] = experiment: Antibacterial activity against Escherichia coli assessed as zone of inhibition at 0.01 mg/mL after 24 hrs by stiff-plate agar-diffusion method; type: functional; method in brief: as §7
Mycobacterium [16] = experiment: Antibacterial activity against Mycobacterium luteum assessed as zone of inhibition at 0.01 mg/mL after 24 hrs by stiff-plate agar-diffusion method; type: functional; method in brief: as §7
Aspergillus niger [17] = experiment: Antifungal activity against Aspergillus niger assessed as zone of inhibition at 0.01 mg/mL after 48 to 72 hrs by stiff-plate agar-diffusion method; type: functional; method in brief: as §8
Staphylococcus aureus [18] = experiment: Antibacterial activity against Staphylococcus aureus assessed as zone of inhibition at 0.1 mg/mL after 24 hrs by stiff-plate agar-diffusion method; type: functional; conditions: read-out: DIZ
Aspergillus niger [19] = experiment: Antifungal activity against Aspergillus niger assessed as zone of inhibition of late spore formation at 0.5 mg/mL after 48 to 72 hrs by stiff-plate agar-diffusion method; type: functional; conditions: read-out: DIZ
Escherichia coli [20] = experiment: Antibacterial activity against Escherichia coli assessed as zone of inhibition at 0.1 mg/mL after 24 hrs by stiff-plate agar-diffusion method; type: functional; conditions: read-out: DIZ
Yamadazyma tenuis [21] = experiment: Antifungal activity against Candida tenuis assessed as zone of inhibition at 0.5 mg/mL after 48 to 72 hrs by stiff-plate agar-diffusion method; type: functional; conditions: read-out: DIZ
Mycobacterium [22] = experiment: Antibacterial activity against Mycobacterium luteum assessed as zone of inhibition at 0.1 mg/mL after 24 hrs by stiff-plate agar-diffusion method; type: functional; conditions: read-out: DIZ
Aspergillus niger [23] = experiment: Antifungal activity against Aspergillus niger assessed as zone of inhibition at 0.1 mg/mL after 48 to 72 hrs by stiff-plate agar-diffusion method; type: functional; conditions: read-out: DIZ
Staphylococcus aureus [24] = experiment: Antibacterial activity against Staphylococcus aureus assessed as zone of inhibition at 0.5 mg/mL after 24 hrs by stiff-plate agar-diffusion method; type: functional; conditions: read-out: DIZ
Yamadazyma tenuis [25] = experiment: Antifungal activity against Candida tenuis assessed as zone of inhibition at 0.1 mg/mL after 48 to 72 hrs by stiff-plate agar-diffusion method; type: functional; conditions: read-out: DIZ
Escherichia coli [26] = experiment: Antibacterial activity against Escherichia coli assessed as zone of inhibition at 0.5 mg/mL after 24 hrs by stiff-plate agar-diffusion method; type: functional; conditions: read-out: DIZ
Mycobacterium [27] = experiment: Antibacterial activity against Mycobacterium luteum assessed as zone of inhibition at 0.5 mg/mL after 24 hrs by stiff-plate agar-diffusion method; type: functional; conditions: read-out: DIZ
[28] = in the assay text read “after 16 to 18 hrs” for “after 10 mins”

Molecule | Activity [1] | Activity (Staphylococcus aureus [2]) | Activity [3] | Activity (Escherichia coli [4]) | Activity (Aspergillus niger [5]) | Activity [6] | Activity (Mycobacterium [7]) | Activity [8] | Activity (Yamadazyma tenuis [9]) | Activity [10] | Activity [11] | other results
Cc1nn2c(SCC(=O)NC34CC5CC(CC(C5)C3)C4)nc3ccccc3c2nc1=O | 36% | inactive | 25% | inactive | inactive | 0% | inactive | 0% | inactive | 0% | 1.88% | –
Cc1n[nH]c(-c2ccccc2N)nc1=O | – | – | – | – | – | – | – | – | – | – | – | Activity [12]: Active
Cc1nn2c(SCC(=O)O)nc3ccccc3c2nc1=O | 66.7% | inactive | – | inactive | inactive | – | inactive | 0% | inactive | 0% | – | growth at 10 µM (CCRF-CEM): 93.3%; growth at 10 µM (CAKI-1): 96%; Activity [3, 28]: 36.4%; growth at 10 µM (PC-3): 84.5%; growth at 10 µM (UO-31): 87.1%; Activity [6, 28]: 0%; growth at 10 µM (SNB-75): 83.5%; Activity [11, 28]: 61.5%
O=C(CSc1nc2ccccc2c2nc(=O)c(-c3ccccc3)nn12)NC12CC3CC(CC(C3)C1)C2 | 86.96% | inactive | 97.14% | inactive | inactive | 78.57% | inactive | 56.52% | inactive | 80.43% | 85.71% | –
Cc1onc(-c2ccccc2)c1C(=O)N[C@@H]1C(=O)N2[C@@H]1SC(C)(C)[C@@H]2C(=O)O [OXACILLIN] | – | – | – | – | – | – | – | – | – | – | – | zone of inhibition at 10 µg/mL (Staphylococcus aureus [13]; read-out: DIZ): 21 mm; zone of inhibition at 10 µg/mL (Yamadazyma tenuis [14]; read-out: DIZ): 0 mm; zone of inhibition at 10 µg/mL (Escherichia coli [15]; read-out: DIZ): 0 mm; zone of inhibition at 10 µg/mL (Mycobacterium [16]; read-out: DIZ): 0 mm; zone of inhibition at 10 µg/mL (Aspergillus niger [17]; read-out: DIZ): 0 mm
CCC1C2CCC(C2)C1NC(=O)CSc1nc2ccccc2c2nc(=O)c(C)nn12 (centres undefined) | 91.67% | inactive | – | inactive | inactive | – | inactive | 62.5% | inactive | 104.17% | – | Activity [3, 28]: 90.28%; Activity [6, 28]: 86.11%; Activity [11, 28]: 93.06%
Cc1nn2c(SCC(=O)Nc3ccc(C45CC6CC(CC(C6)C4)C5)cc3)nc3ccccc3c2nc1=O | 90% | – | 86.96% | – | – | 50% | – | 32.86% | – | 65.71% | 94.57% | zone of inhibition at 100 µg/mL (Staphylococcus aureus [18]): 0 mm; zone of inhibition at 500 µg/mL (Aspergillus niger [19]): 21 mm; zone of inhibition at 100 µg/mL (Escherichia coli [20]): 0 mm; zone of inhibition at 500 µg/mL (Yamadazyma tenuis [21]): 0 mm; zone of inhibition at 100 µg/mL (Mycobacterium [22]): 0 mm; zone of inhibition at 100 µg/mL (Aspergillus niger [23]): 0 mm; zone of inhibition at 500 µg/mL (Staphylococcus aureus [24]): 0 mm; zone of inhibition at 100 µg/mL (Yamadazyma tenuis [25]): 0 mm; zone of inhibition at 500 µg/mL (Escherichia coli [26]): 0 mm; zone of inhibition at 500 µg/mL (Mycobacterium [27]): 0 mm
O=C(CSc1nc2ccccc2c2nc(=O)c(-c3ccccc3)nn12)Nc1ccc(C23CC4CC(CC(C4)C2)C3)cc1 | 102.94% | inactive | 118.75% | inactive | inactive | 66.25% | inactive | 54.41% | inactive | 80.88% | 111.25% | –
CN(C)[C@@H]1C(O)=C(C(N)=O)C(=O)[C@@]2(O)C(O)=C3C(=O)c4c(O)cccc4[C@@](C)(O)[C@H]3C[C@@H]12 [TETRACYCLINE] | 80.7% | – | – | – | – | – | – | 0% | – | 9.1% | – | Activity [3, 28]: 0%; Activity [6, 28]: 0%; Activity [11, 28]: 0%
Cc1ccc(-c2nn3c(SCC(=O)Nc4ccc(C56CC7CC(CC(C7)C5)C6)cc4)nc4ccccc4c3nc2=O)cc1 | 84.62% | inactive | 170% | inactive | inactive | 16% | inactive | 50% | inactive | 96.15% | 140% | –
NYSTATIN | – | – | – | – | – | – | – | – | – | – | – | inhibition zone (IZ) (Staphylococcus aureus [13]): 11 mm; inhibition zone (IZ) (Yamadazyma tenuis [14]): 24 mm; inhibition zone (IZ) (Escherichia coli [15]): 0 mm; inhibition zone (IZ) (Mycobacterium [16]): 15 mm; inhibition zone (IZ) (Aspergillus niger [17]): 25 mm

Reference: ChEMBL document CHEMBL1914438, “Synthesis and biological activity of novel N-cycloalkyl-(cycloalkylaryl)-2-[(3-R-2-oxo-2H-[1,2,4]triazino[2,3-c]quinazoline-6-yl)thio]acetamides” (2011)
